The source made the active and inactive calls. The calls are words filed in the database; no cut-off is given here.
Key:
Pseudomonas aeruginosa [1] = experiment: Antagonist activity at Pseudomonas aeruginosa LasR expressed in Escherichia coli DH5alpha assessed as inhibition of protein interaction with OdDHL at 1 to 10 uM after 1.5 hrs by beta-galactosidase reporter gene assay
Method in brief: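 E. coli DH5α reporter carrying pJN105L (LasR) and pSC11 (lasI::lacZ); overnight culture with 10 µg/mL gentamicin and 50 µg/mL ampicillin diluted 1:100 in LB, used at OD595 0.3. Incubated with compound, OdDHL and 0.4% arabinose at 37 °C for 1.5 hr. β-galactosidase read by luminescence; RLU ratio = luminescence/OD595 ×100.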

Pseudomonas aeruginosa [2] = experiment: Inhibition of static biofilm formation of Pseudomonas aeruginosa PA14 at 10 uM after 24 hrs by crystal violet staining-based assay; type: functional
Method in brief: (§1)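 PA14 overnight culture (OD595 1.0) diluted 1:20 in AB medium, pH 7.5, with compound (0–100 µM), in borosilicate bottles, static at 37 °C for 24 hr.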

Pseudomonas aeruginosa [3] = experiment: Agonist activity at Pseudomonas aeruginosa LasR expressed in Escherichia coli DH5alpha at 10 uM after 1.5 hrs by beta-galactosidase reporter gene assay
Pseudomonas aeruginosa [4] = experiment: Inhibition of dynamic biofilm formation of Pseudomonas aeruginosa PA14 at 10 uM after 48 hrs by Ruby/ConA staining-based confocal laser scanning microscopic method; type: functional
Method in brief: (§2)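 Glass slides seeded 24 h at 37 °C, static, with PA14 (OD595 1.0) in AB medium, then placed in a drip-flow reactor fed with AB medium plus compound (0–10 µM) at 0.3 mL/min, 37 °C, 48 hr. PBS-washed biofilm stained 15 min with FITC-ConA (carbohydrate) and SYPRO Ruby (protein); CLSM at 20×; volume (µm³/µm²) and average thickness quantified by Comstat2.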

Pseudomonas aeruginosa [5] = experiment: Inhibition of dynamic biofilm formation of Pseudomonas aeruginosa PA14 assessed as biofilm volume up to 10 uM after 48 hrs by Ruby/ConA staining-based assay (reference value: 23.1 +/- 1.8 um'3/um'2); type: functional; method in brief: as §2
Pseudomonas aeruginosa [6] = experiment: Inhibition of dynamic biofilm formation of Pseudomonas aeruginosa PA14 assessed as biofilm thickness up to 10 uM after 48 hrs by Ruby/ConA staining-based assay (reference value: 34.5 +/- 1.3 um); type: functional; method in brief: as §2
Pseudomonas aeruginosa [7] = experiment: Inhibition of static biofilm formation of Pseudomonas aeruginosa PA14 assessed as level of biofilm formation at 10 uM after 24 hrs by crystal violet staining-based assay relative to control; type: functional; parameters: scale not given: the % may be the effect or the level left; method in brief: as §1
Pseudomonas aeruginosa [8] = experiment: Growth inhibition of Pseudomonas aeruginosa PA14 at 100 uM after 24 hrs
Method in brief: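 P. aeruginosa PA14 overnight culture (OD595 1.0), 5% dilution with compound (0–100 µM), grown in 96-well plates at 37 °C for 24 h; growth read as OD595.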

Pseudomonas aeruginosa [9] = experiment: Inhibition of dynamic biofilm formation of Pseudomonas aeruginosa PA14 assessed as volume of carbohydrates in biofilm up to 10 uM after 48 hrs by Ruby/ConA staining-based assay relative to control; type: functional; parameters: scale not given: the % may be the effect or the level left; method in brief: as §2
Pseudomonas aeruginosa [10] = experiment: Inhibition of dynamic biofilm formation of Pseudomonas aeruginosa PA14 assessed as volume of proteins in biofilm up to 10 uM after 48 hrs by Ruby/ConA staining-based assay relative to control; type: functional; parameters: scale not given: the % may be the effect or the level left; method in brief: as §2
Pseudomonas aeruginosa [11] = experiment: Reversible binding affinity to Pseudomonas aeruginosa LasR expressed in Escherichia coli DH5alpha at 1 uM after 1.5 hrs in presence of OdDHL by beta-galactosidase reporter gene assay
Method in brief: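 LasR reporter in E. coli DH5α (pJN105L + pSC11) with 0.4% arabinose, 37 °C, 1.5 hr. Compound at 1 µM tested against OdDHL at 0, 0.1, 1, 10 and 100 µM, compared with no-compound control. β-galactosidase luminescence divided by OD595.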

Pseudomonas aeruginosa [12] = experiment: Inhibition of static biofilm formation of Pseudomonas aeruginosa PA14 at 100 uM after 24 hrs by crystal violet staining-based assay; type: functional; method in brief: as §1

Structure (SMILES)	inhibition (Pseudomonas aeruginosa [1])	inhibition (Pseudomonas aeruginosa [2])	other results
CCCCCCCC(O)CC(=O)CCc1ccc(F)c(OC)c1 (stereo not drawn)	Active	Active	–
CCCCCCCC(=O)CCc1ccc(O)c(OC)c1	Active	Active	–
CCCCCCCCCC(=O)/C=C/c1ccc(O)c(OC)c1	Active	Active	–
CCCCCCCC(O)CC(=O)CCc1ccc(O)c(OCC)c1 (stereo not drawn)	Active	–	–
CCCCCCC(O)CC(=O)CCc1ccc(O)c(OC)c1 (stereo not drawn)	Active	–	Activity (Pseudomonas aeruginosa [3]): inactive
CCCCCCC[C@H](O)CC(=O)CCc1ccc(O)c(OC)c1	Active	–	inhibition (Pseudomonas aeruginosa [4]): Active; Activity (Pseudomonas aeruginosa [5]): 17 um3/um2; Activity (Pseudomonas aeruginosa [6]): 17 um; Activity (Pseudomonas aeruginosa [7]): 100%
CCCCCC(O)CC(=O)CCc1cccc(OC)c1 (stereo not drawn)	Active	–	–
CCCCCC(O)CC(=O)CCc1ccc(O)c(OC)c1 (stereo not drawn)	Active	–	Activity (Pseudomonas aeruginosa [3]): inactive
CCCCCCCC(O)CC(=O)CCc1ccc(O)c(OC)c1 (stereo not drawn)	Active	–	Activity (Pseudomonas aeruginosa [3]): inactive
CCCCCCC[C@@H](O)CC(=O)CCc1ccc(O)c(OC)c1	Active	–	growth inhibition (GI) (Pseudomonas aeruginosa [8]): Non-Toxic; inhibition (Pseudomonas aeruginosa [4]): Active; Activity (Pseudomonas aeruginosa [5]): 9.7 um3/um2; Activity (Pseudomonas aeruginosa [6]): 13.9 um; Activity (Pseudomonas aeruginosa [7]): 72%
CCCCCC(O)CC(=O)CCc1ccc(O)cc1 (stereo not drawn)	Active	Active	–
CCCC(O)CC(=O)CCc1ccc(O)c(OC)c1 (stereo not drawn)	Active	–	Activity (Pseudomonas aeruginosa [3]): inactive
CCCCCC(O)CC(=O)/C=C/c1ccc(O)c(OC)c1 (stereo not drawn)	Active	–	–
CCCCCCCC(O)CC(=O)CCc1ccccc1 (stereo not drawn)	Active	–	–
CCCCCCC[C@@H](O)CC(=O)/C=C/c1ccc(O)c(OC)c1	Active	Active	Activity (Pseudomonas aeruginosa [9]): 47 - 74%; growth inhibition (GI) (Pseudomonas aeruginosa [8]): Non-Toxic; Activity (Pseudomonas aeruginosa [10]): 23 - 56%; inhibition (Pseudomonas aeruginosa [4]): Active; Activity (Pseudomonas aeruginosa [5]): 7.4 um3/um2; Activity (Pseudomonas aeruginosa [6]): 10.3 um; Activity (Pseudomonas aeruginosa [11]): Active
CCCCCCCC(=O)/C=C/c1ccc(O)c(OC)c1	Active	Active	–
CCCCCCCC(O)CC(=O)CCc1cccc(OC)c1 (stereo not drawn)	Active	–	–
CCCCCCCC(O)CC(=O)CCc1ccc(O)cc1 (stereo not drawn)	Active	Active	–
CCCCC[C@H](O)CC(=O)CCc1ccc(O)c(OC)c1	Active	Active	–
CCCCCC(O)CC(=O)CCc1ccc(F)c(OC)c1 (stereo not drawn)	Active	Active	–
CCCCCCCC(O)CC(=O)CCc1ccc(F)cc1 (stereo not drawn)	Active	Active	–
CCCCCC(O)CC(=O)CCc1ccc(F)cc1 (stereo not drawn)	Active	Active	–
CCCCCCCC(O)CC(=O)CCc1ccc(OC)c(OC)c1 (stereo not drawn)	Active	–	–
CCCCCCCC(O)CC(=O)/C=C/c1ccc(O)c(OC)c1 (stereo not drawn)	Active	–	–
CCCCCC(O)CC(=O)CCc1ccccc1 (stereo not drawn)	Active	–	–
CCCCCCCCC(O)CC(=O)CCc1ccc(O)c(OC)c1 (stereo not drawn)	Active	–	Activity (Pseudomonas aeruginosa [3]): inactive; growth inhibition (GI) (Pseudomonas aeruginosa [8]): Toxic; inhibition (Pseudomonas aeruginosa [12]): Active
CCCCCCCCCC(O)CC(=O)CCc1ccc(O)c(OC)c1 (stereo not drawn)	Active	–	Activity (Pseudomonas aeruginosa [3]): inactive; growth inhibition (GI) (Pseudomonas aeruginosa [8]): Toxic; inhibition (Pseudomonas aeruginosa [12]): Active
CCCCC(O)CC(=O)CCc1ccc(O)c(OC)c1 (stereo not drawn)	Active	–	Activity (Pseudomonas aeruginosa [3]): inactive
CCCCCCCCCC(=O)CCc1ccc(O)c(OC)c1	Active	Active	–

Reference: ChEMBL document CHEMBL4028898, “Structure-Activity Relationships of 6- and 8-Gingerol Analogs as Anti-Biofilm Agents” (J Med Chem, 2017)
